The source made the active and inactive calls.
Key:
Format in all cases: functional, cell-based
Settings in all cases: CV-1
[1] = biological target: T1, Peroxisome proliferator-activated receptor alpha (Mus musculus) (UniProt P23204); assay: Agonist activity at mouse PPARalpha expressed in CV1 cells co-expressing tk-PPRE-luciferase vector assessed as transient transactivation at 20 uM after 24 hrs by luciferase reporter gene assay relative to GW0746
T1 sequence (whole entry): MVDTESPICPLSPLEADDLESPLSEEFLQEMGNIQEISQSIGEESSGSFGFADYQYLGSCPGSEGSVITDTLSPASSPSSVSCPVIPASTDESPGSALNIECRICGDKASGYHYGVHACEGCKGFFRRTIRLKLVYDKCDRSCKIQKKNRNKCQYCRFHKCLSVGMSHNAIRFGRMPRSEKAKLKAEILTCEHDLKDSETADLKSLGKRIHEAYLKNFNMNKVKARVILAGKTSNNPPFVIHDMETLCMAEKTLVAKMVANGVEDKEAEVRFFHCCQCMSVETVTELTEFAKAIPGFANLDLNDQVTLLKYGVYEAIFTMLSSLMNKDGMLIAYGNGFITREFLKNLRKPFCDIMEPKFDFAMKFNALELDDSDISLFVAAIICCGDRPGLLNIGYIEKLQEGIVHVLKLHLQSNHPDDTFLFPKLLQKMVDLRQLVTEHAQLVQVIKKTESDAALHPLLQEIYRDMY
Summary of the method: (§1)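 CV-1 cells seeded at 1.5 × 10⁵ cells/well in DMEM with 10% FBS. Transient transfection for 6 h with PPAR expression vector, tk-PPRE-luciferase reporter and β-galactosidase plasmid, then 24 h of compound exposure. Luciferase read in cell lysates. β-gal read as absorbance at 410 nm. Activity expressed as luciferase/β-gal. Not active means below 10% transactivation at 20 µM. At least three separate experiments.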

[2] = biological target: T2, Peroxisome proliferator-activated receptor delta (Mus musculus) (UniProt P35396); assay: Agonist activity at mouse PPARdelta expressed in CV1 cells co-expressing tk-PPRE-luciferase vector assessed as transient transactivation at 20 uM after 24 hrs by luciferase reporter gene transactivation assay relative to GW0742; summary of the method: as §1
T2 sequence (whole entry): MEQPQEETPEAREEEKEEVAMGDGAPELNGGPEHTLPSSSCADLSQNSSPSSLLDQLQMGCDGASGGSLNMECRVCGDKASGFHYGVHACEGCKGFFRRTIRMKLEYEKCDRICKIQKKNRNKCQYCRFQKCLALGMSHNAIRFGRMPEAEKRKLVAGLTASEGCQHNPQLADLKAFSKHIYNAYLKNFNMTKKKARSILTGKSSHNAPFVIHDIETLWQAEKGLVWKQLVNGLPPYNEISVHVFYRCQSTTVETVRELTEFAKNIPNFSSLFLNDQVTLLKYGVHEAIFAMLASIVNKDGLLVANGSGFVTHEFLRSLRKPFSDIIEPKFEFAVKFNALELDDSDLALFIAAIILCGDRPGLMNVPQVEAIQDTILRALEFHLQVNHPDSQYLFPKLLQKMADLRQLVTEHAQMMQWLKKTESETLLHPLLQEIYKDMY

[3] = biological target: T3, Peroxisome proliferator-activated receptor gamma (Mus musculus) (UniProt P37238); assay: Agonist activity at mouse PPARgamma expressed in CV1 cells co-expressing tk-PPRE-luciferase vector assessed as transient transactivation at 20 uM after 24 hrs by luciferase reporter gene transactivation assay relative to rosiglitazone; summary of the method: as §1
T3 sequence (whole entry): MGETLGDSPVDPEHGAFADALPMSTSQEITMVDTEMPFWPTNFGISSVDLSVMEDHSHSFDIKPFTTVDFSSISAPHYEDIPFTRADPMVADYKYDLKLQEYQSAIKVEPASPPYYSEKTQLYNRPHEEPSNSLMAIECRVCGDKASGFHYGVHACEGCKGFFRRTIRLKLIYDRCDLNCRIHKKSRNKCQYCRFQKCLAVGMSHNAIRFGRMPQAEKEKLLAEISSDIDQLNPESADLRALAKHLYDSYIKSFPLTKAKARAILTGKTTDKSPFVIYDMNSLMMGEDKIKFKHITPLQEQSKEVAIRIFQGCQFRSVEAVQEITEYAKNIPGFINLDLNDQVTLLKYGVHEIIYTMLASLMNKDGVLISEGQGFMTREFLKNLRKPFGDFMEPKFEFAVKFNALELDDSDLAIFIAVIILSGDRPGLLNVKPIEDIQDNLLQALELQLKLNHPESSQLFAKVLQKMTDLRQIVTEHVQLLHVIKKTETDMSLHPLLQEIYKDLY

| Structure (SMILES) | Activity [1] | Activity [2] | Activity [3] |
| --- | --- | --- | --- |
| COC(=O)Cc1cn(C(=O)c2ccc(Cl)cc2)c2ccc(OCCCN(C)c3nc4ccccc4o3)cc12 | inactive | 18.3% | 28.9% |
| CN(CCCOc1ccc2[nH]cc(CC(=O)O)c2c1)c1nc2ccccc2o1 | inactive | inactive | 18.3% |
| CN(CCOc1ccc2cc(C(=O)O)[nH]c2c1)c1nc2ccccc2o1 | inactive | inactive | inactive |
| CN(CCOc1ccc2cc(C(=O)O)[nH]c2c1)c1nc2ccccc2s1 | inactive | 14.6% | inactive |
| CCn1c(C(=O)O)cc2ccc(OCCN(C)c3nc4ccccc4s3)cc21 | 16.7% | 68.8% | 66.4% |
| CN(CCOc1ccc2[nH]cc(CC(=O)O)c2c1)c1nc2ccccc2o1 | inactive | inactive | 28.1% |
| CN(CCCOc1ccc2c(c1)c(CC(=O)O)cn2CC(=O)O)c1nc2ccccc2o1 | inactive | inactive | inactive |
| CN(CCOc1ccc2cc(C(=O)O)n(Cc3ccccc3)c2c1)c1nc2ccccc2o1 | 10% | 33.4% | 43.9% |
| CN(CCOc1ccc2cc(C(=O)O)n(C)c2c1)c1nc2ccccc2o1 | inactive | inactive | inactive |
| CN(CCCOc1ccc2c(c1)c(CC(=O)O)cn2Cc1ccc(F)cc1)c1nc2ccccc2o1 | 13.3% | inactive | 15.8% |
| CN(CCOc1ccc2c(c1)c(CC(=O)O)cn2C)c1nc2ccccc2o1 | 28% | inactive | 58.6% |
| COC(=O)Cc1cn(CC(=O)OC)c2ccc(OCCCN(C)c3nc4ccccc4o3)cc12 | inactive | inactive | 37.1% |
| COC(=O)Cc1c[nH]c2ccc(OCCCN(C)c3nc4ccccc4o3)cc12 | inactive | inactive | 42.1% |
| CCn1cc(CC(=O)O)c2cc(OCCN(C)c3nc4ccccc4o3)ccc21 | inactive | 32.9% | 66.7% |
| CCn1c(C(=O)O)cc2ccc(OCCN(C)c3nc4ccccc4o3)cc21 | inactive | inactive | 23.3% |
| CN(CCOc1ccc2cc(C(=O)O)n(C)c2c1)c1nc2ccccc2s1 | 13.6% | 27.9% | 29.6% |
| COC(=O)Cc1cn(Cc2ccc(F)cc2)c2ccc(OCCCN(C)c3nc4ccccc4o3)cc12 | inactive | inactive | inactive |

Reference: ChEMBL document CHEMBL1770086, “Design and synthesis of benzoxazole containing indole analogs as peroxisome proliferator-activated receptor-γ/δ dual agonists” (Bioorg Med Chem Lett, 2011)
